Columns and labels:
Raji [1] = experiment: Inhibition of TPA-induced EBV-early antigen activation in human Raji cells assessed as EA activation at 1000 molar ratio after 48 hrs relative to control; format: cell-based; parameters: scale not given: the % may be the effect or the level left; conditions: human gammaherpesvirus 4
In short: (§1)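 Raji cells (non-producer sub-line, spontaneous EA under 0.1%) at 1×10^6/mL, incubated 37 °C for 48 h with n-butyric acid (4 mmol), TPA (32 pmol in DMSO) and compound in DMSO. Dose expressed as mol ratio to TPA (1000, 500, 100, 10). EA-positive cells were detected by indirect immunofluorescence with NPC patient serum, at least 500 cells counted. Assays were run in triplicate. Results are relative to butyrate+TPA control (100%). IC50 given in nM.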

Raji [2] = experiment: Inhibition of TPA-induced EBV-early antigen activation in human Raji cells assessed as EA activation at 500 molar ratio after 48 hrs relative to control; format: cell-based; parameters: scale not given: the % may be the effect or the level left; conditions: human gammaherpesvirus 4; in short: as §1
Raji [3] = experiment: Inhibition of TPA-induced EBV-early antigen activation in human Raji cells assessed as EA activation at 100 molar ratio after 48 hrs relative to control; format: cell-based; conditions: human gammaherpesvirus 4; in short: as §1
Raji [4] = experiment: Inhibition of TPA-induced EBV-early antigen activation in human Raji cells assessed as EA activation at 10 molar ratio after 48 hrs relative to control; format: cell-based; parameters: scale not given: the % may be the effect or the level left; conditions: human gammaherpesvirus 4; in short: as §1
[5] = Cytotoxicity against human Raji cells carrying EBV genome assessed as cell viability at 1000 molar ratio by trypan blue staining method; format: cell-based; conditions: read-out: Activity
In short: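 Raji cells (EBV genome-carrying, in RPMI-1640 with 10% FBS) at 1×10^6/mL, incubated 48 h at 37 °C with n-butyric acid (4 mmol), TPA (32 pmol) and test compound in DMSO. Viability scored by Trypan Blue staining. Molar ratio means mol of compound per mol of TPA (32 pmol).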

[6] = Inhibition of TPA-induced EBV-early antigen activation in human Raji cells assessed as EA activation after 48 hrs; format: cell-based, human gammaherpesvirus 4; in short: as §1
Mus musculus [7] = experiment: Inhibition of DMBA-induced and TPA-promoted carcinogenesis in ICR mouse assessed as reduction of mouse bearing papillomas at 85 nmol administered 1 hr before TPA treatment measured after 10 to 15 weeks; format: functional
In short: (§2)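 Female SPF ICR mice, 6 weeks old, 15 per group, backs shaved. Initiation was one topical dose of DMBA (390 nmol) in acetone 0.1 mL. Promotion was TPA (1.7 nmol) twice weekly, with compound given topically at 85 nmol. Papilloma incidence and papillomas per mouse were followed to week 20, and tumor length and width were recorded. Significance was set at P<0.05 versus the DMBA/TPA control.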

Mus musculus [8] = experiment: Inhibition of DMBA-induced and TPA-promoted carcinogenesis in ICR mouse assessed as reduction of mouse bearing papillomas at 85 nmol administered 1 hr before TPA treatment measured after 20 weeks; format: functional; in short: as §2
Mus musculus [9] = experiment: Inhibition of DMBA-induced and TPA-promoted carcinogenesis in ICR mouse assessed as reduction of mouse bearing papillomas length at 85 nmol administered 1 hr before TPA treatment measured after 20 weeks; format: functional; in short: as §2
Mus musculus [10] = experiment: Inhibition of DMBA-induced and TPA-promoted carcinogenesis in ICR mouse assessed as reduction of mouse bearing papillomas width at 85 nmol administered 1 hr before TPA treatment measured after 20 weeks; format: functional; in short: as §2
Mus musculus [11] = species on record: Mus musculus; experiment: Toxicity in ICR mouse assessed as change in body weight at 85 nmol; format: organism-based; conditions: in vivo
Mus musculus [12] = species on record: Mus musculus; experiment: Toxicity in ICR mouse assessed as lesional damage at 85 nmol; format: organism-based; conditions: in vivo
Mus musculus [13] = experiment: Toxicity in ICR mouse assessed as edema at 85 nmol; format: organism-based; conditions: in vivo
Mus musculus [14] = species on record: Mus musculus; experiment: Toxicity in ICR mouse assessed as erosion at 85 nmol; format: organism-based; conditions: in vivo
Mus musculus [15] = species on record: Mus musculus; experiment: Toxicity in ICR mouse assessed as ulcer at 85 nmol; format: organism-based; conditions: in vivo

Structure (SMILES) | Activity (Raji [1]) [%] | Activity (Raji [2]) [%] | EA activation relative to control (Raji [3]) [%] | Activity (Raji [4]) [%] | viability at 1000 molar ratio [5] [%] | IC50 [6] [µM] | inhibition (INH) (Mus musculus [7]) [%] | inhibition (INH) (Mus musculus [8]) [%] | Activity (Mus musculus [9]) [mm] | Activity (Mus musculus [10]) [mm] | Activity (Mus musculus [11]) | Activity (Mus musculus [12]) | Activity (Mus musculus [13]) | Activity (Mus musculus [14]) | Activity (Mus musculus [15])
CO[C@H]1CC[C@@]2(C)[C@@H](CC[C@@]3(C)CC4=CC[C@H]5C(C)(C)[C@H](OC(=O)c6cc(O)c(O)c(O)c6)CC[C@]5(C)[C@H]4CC[C@@H]32)C1(C)C | 2.2 | 36.5 | 71.3 | 91.5 | 60 | 0.29 | 20 | 86.6 | 18 | 15 | Non-toxic | Non-toxic | Non-toxic | Non-toxic | Non-toxic
CO[C@@H]1CC[C@@]2(C)[C@@H](CC[C@@]3(C)CC4=CC[C@H]5C(C)(C)[C@H](OC(=O)CC(C)(C)C(=O)O)CC[C@]5(C)[C@H]4CC[C@@H]32)C1(C)C | 0 | 29.7 | 67.5 | 91.5 | 60 | 0.251 | 13.3 | 80 | 16 | 14 | Non-toxic | Non-toxic | Non-toxic | Non-toxic | Non-toxic
CO[C@H]1CC[C@@]2(C)[C@@H](CC[C@@]3(C)CC4=CC[C@H]5C(C)(C)[C@H](OC(=O)CN6CCCCC6)CC[C@]5(C)[C@H]4CC[C@@H]32)C1(C)C | 13.5 | 46.3 | 82 | 100 | 60 | 0.46 |  |  |  |  |  |  |  |  | 
CO[C@@H]1CC[C@@]2(C)[C@@H](CC[C@@]3(C)CC4=CC[C@H]5C(C)(C)[C@H](OC(=O)CCC(=O)Oc6ccc([C@@H]7CC(=O)c8c(O)cc(O)cc8O7)cc6)CC[C@]5(C)[C@H]4CC[C@@H]32)C1(C)C | 14.3 | 48.7 | 81 | 100 | 60 | 0.473 |  |  |  |  |  |  |  |  | 
CO[C@H]1CC[C@@]2(C)[C@@H](CC[C@@]3(C)CC4=CC[C@H]5C(C)(C)[C@H](OC(=O)CCC(=O)Oc6ccc(-c7coc8cc(O)cc(O)c8c7=O)cc6)CC[C@]5(C)[C@H]4CC[C@@H]32)C1(C)C | 12 | 45.2 | 79.6 | 100 | 60 | 0.455 |  |  |  |  |  |  |  |  | 
CO[C@H]1CC[C@@]2(C)[C@@H](CC[C@@]3(C)CC4=CC[C@H]5C(C)(C)[C@H](OC(=O)CC(C)(C)C(=O)O)CC[C@]5(C)[C@H]4CC[C@@H]32)C1(C)C | 0 | 28.5 | 67 | 90.3 | 60 | 0.248 |  |  |  |  |  |  |  |  | 
CO[C@@H]1CC[C@@]2(C)[C@@H](CC[C@@]3(C)CC4=CC[C@H]5C(C)(C)[C@H](OC(=O)CCC(=O)Oc6ccc(-c7coc8cc(O)ccc8c7=O)cc6)CC[C@]5(C)[C@H]4CC[C@@H]32)C1(C)C | 15.8 | 50.3 | 83.4 | 100 | 60 | 0.498 |  |  |  |  |  |  |  |  | 
CO[C@H]1CC[C@@]2(C)[C@@H](CC[C@@]3(C)CC4=CC[C@H]5C(C)(C)[C@H](OC(=O)CCC(=O)O)CC[C@]5(C)[C@H]4CC[C@@H]32)C1(C)C | 0 | 33.6 | 69.5 | 93.8 | 60 | 0.285 |  |  |  |  |  |  |  |  | 
CO[C@H]1CC[C@@]2(C)[C@@H](CC[C@@]3(C)CC4=CC[C@H]5C(C)(C)[C@H](OC(=O)CN)CC[C@]5(C)[C@H]4CC[C@@H]32)C1(C)C | 12 | 42.5 | 80.3 | 100 | 60 | 0.449 |  |  |  |  |  |  |  |  | 
CO[C@@H]1CC[C@@]2(C)[C@@H](CC[C@@]3(C)CC4=CC[C@H]5C(C)(C)[C@H](OC(=O)CCC(=O)Oc6ccc(-c7coc8cc(O)cc(O)c8c7=O)cc6)CC[C@]5(C)[C@H]4CC[C@@H]32)C1(C)C | 12.2 | 45.9 | 81 | 100 | 60 | 0.458 |  |  |  |  |  |  |  |  | 
COc1c(O)cc(C(=O)O[C@@H]2CC[C@]3(C)[C@H]4CC[C@H]5[C@@](C)(CC[C@H]6C(C)(C)[C@@H](OC)CC[C@@]65C)CC4=CC[C@H]3C2(C)C)cc1O | 4.7 | 37.8 | 72.5 | 93.4 | 60 | 0.375 |  |  |  |  |  |  |  |  | 
CO[C@@H]1CC[C@@]2(C)[C@@H](CC[C@@]3(C)CC4=CC[C@H]5C(C)(C)[C@H](OC(=O)CCC(=O)O)CC[C@]5(C)[C@H]4CC[C@@H]32)C1(C)C | 0 | 32.4 | 68.3 | 92.4 | 60 | 0.281 |  |  |  |  |  |  |  |  | 
CC1(C)CC[C@]2(C(=O)O)CC[C@]3(C)C(=CC[C@@H]4[C@@]5(C)CC[C@H](O)C(C)(C)[C@@H]5CC[C@]43C)[C@@H]2C1 [OLEANOLIC_ACID] | 12.7 | 30 | 80 | 100 |  | 0.449 |  |  |  |  |  |  |  |  | 
CO[C@H]1CC[C@@]2(C)[C@@H](CC[C@@]3(C)CC4=CC[C@H]5C(C)(C)[C@H](OC(=O)CCC(=O)Oc6ccc([C@@H]7CC(=O)c8c(O)cc(O)cc8O7)cc6)CC[C@]5(C)[C@H]4CC[C@@H]32)C1(C)C | 14 | 47.3 | 80 | 100 | 60 | 0.47 |  |  |  |  |  |  |  |  | 
CO[C@H]1CC[C@@]2(C)[C@@H](CC[C@@]3(C)CC4=CC[C@H]5C(C)(C)[C@H](OC(=O)CCC(=O)Oc6ccc(-c7coc8cc(O)ccc8c7=O)cc6)CC[C@]5(C)[C@H]4CC[C@@H]32)C1(C)C | 15 | 49.4 | 82.6 | 100 | 60 | 0.495 |  |  |  |  |  |  |  |  | 

— ChEMBL document CHEMBL1821568, “Conjugates of 3α-methoxyserrat-14-en-21β-ol (PJ-1) and 3β-methoxyserrat-14-en-21β-ol (PJ-2) as cancer chemopreventive agents” (Eur J Med Chem, 2011)
